Source: PubChem BioAssay
Lipid droplet – inhibitors of hepatocyte lipid droplet formation, primary screen, imaging, high-throughput imaging, BODIPY stain | AML12 mouse hepatocytes, oleate lipid droplets | hit rate 0.4% among 240,000 | inhibition, % at 6.5 µM;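 active = lipid droplet intensity inhibited by at least 50%, with more than 500 cells counted; inconclusive = wells with under 300 cells, treated as cytotoxic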
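Material – mouse AML12 hepatocyte cell line, fixed after treatment · Compound dosing – one dose, 6.5 µM compound · Times – compound with oleate, overnight · Measured by – Image-based BODIPY and DAPI two-channel analysis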
L major viab – Leishmania major promastigote growth inhibition, primary screen; Leishmania major promastigotes, resazurin fluorescence viability; inhibition, % at 10 µM; hit rate 9% among 200,000; in the data active = inhibition above about 50%;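 note: promastigotes grown with compound for 44 hours at 28 °C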
T cruzi repl – inhibitors of intracellular T. cruzi growth, primary screen, luminescence, NIH3T3 host cells; inhibition, % (test concentration not listed); T. cruzi beta-gal in NIH3T3, 90 h; hit rate 1.4% among 300,000;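 active = mean inhibition across valid replicates above about 55%, limit read from the data; inconclusive = mean below that limit but half or more replicates reach it; inactive = mean below it, under half of replicates reach it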;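 note: signal also drops with host cell toxicity which is not excluded here; 0% = plate median of DMSO wells and 100% = zero luminescence signal; higher percent means less beta-gal luminescence so fewer parasites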
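Material: NIH/3T3 host cells with β-galactosidase reporter T. cruzi; Input: 5,000 host fibroblasts per well; Medium: DMEM, 2% fetal bovine serum; Compound: 50 nL DMSO compound solution per well; Schedule: 3 h host attachment, then at least 90 h co-culture; Detection: luminescent β-galactosidase signal after 60 min lysis.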
DTT redox prof – compounds producing H2O2 with reducing agent – biochemical, NIH compound library profiling, artefact control for MLSCN library redox annotation, primary screen. DTT-dependent redox cycling H2O2, phenol red/HRP absorbance; 100% = 100 µM peroxide control, 0% = buffer. activation, % at 10 µM. hit rate 0.03% among 200,000. AID 878, 2007;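 active = activation of at least 50% relative to the plate's high and low controls in the primary single-dose screen; inactive = activation below 50%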;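 note: compound incubated with DTT at 0.8 mM final as the reducing agent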
MPTP inh – mitochondrial permeability transition pore inhibitors, primary screen, biochemical, isolated mouse mitochondria, absorbance; Ca2+ swelling absorbance, 30 min; inhibition, % at 10 µM; hit rate 1.4% among 360,000; AID 602449, 2012;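 active = inhibition of 50% or more, scaled per plate between neutral and stimulator controls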;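 note: 0% = DMSO wells given calcium and 100% = 1 mM EGTA wells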
Lmaj promast 1uM – Leishmania major promastigote growth inhibition, confirmation, 1 µM repeat of primary hits; hit rate 13% among 1,100; inhibition, % at 1 µM; AID 1258, 2008; L. major promastigote growth, resazurin fluorescence, 48 h; shares compounds with L major viab;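 active = inhibition above about 50% in both repeat tests, limit read from the data; inconclusive = one repeat under the set limit, the other over it; inactive = both repeats under the set limit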
Hep lipid conf – hepatocyte lipid droplet accumulation inhibitors, confirmation, imaging, AML12 mouse hepatocytes, single concentration, high-content; shares compounds with Lipid droplet; BODIPY lipid droplet imaging; droplets induced with 100 µM oleic acid; inhibition, % at 5.2 µM; hit rate 65% among 870;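 active = inhibition of lipid droplet metric at least 50%, with more than 300 cells in each of four replicates; inconclusive = wells under 300 cells, flagged as toxic or low count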;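 note: plate controls were DMSO with oleic acid for no effect and 5 µM Triacsin-C for full effect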
AML12 cytotox – AML12 hepatocyte cytotoxicity, counter-screen for hepatic lipid droplet formation project, imaging, DAPI nuclear morphology imaging; AID 463200, 2010; hit rate 3% among 870; AML12 mouse hepatocytes; hits give high values; cells fed 100 µM oleate overnight; z-score at 5 µM; shares compounds with Lipid droplet; in the data active = z-score above about 6.3;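 note: compound exposure lasted overnight at 37 °C before fixation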
MPTP counter – fluorescence retest of MPTP screen hits in isolated mitochondria, single concentration; shares compounds with MPTP inh; membrane potential, Rhodamine 123 fluorescence; inhibition, % at 10 µM; hit rate 78% among 5,000; AID 624504, 2012; in the data active = inhibition above about 22%;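 note: 0% = DMSO vehicle and 100% = positive control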
MPTP abs DR – mitochondrial permeability transition pore inhibitors, dose response, biochemical, absorbance, uHTS hits; shares compounds with MPTP inh; isolated mitochondria swelling; IC50, µM; hit rate 58% among 780; in the data active = IC50 below about 20 µM
MPTP cs DR – fluorescent counter-screen in isolated mitochondria, dose response, counter-screen for MPTP inhibitor project, biochemical, fluorescence, uHTS hits; shares compounds with MPTP inh; isolated mitochondria counterscreen, fluorescence read-out; IC50, µM; hit rate 49% among 780; AID 651564, 2012; in the data active = IC50 below about 80 µM
* hit, by the source's call; u = inconclusive; x = no result shown. The full list was thinned out, with hits kept by preference.

SMILES | Lipid droplet | L major viab | T cruzi repl | DTT redox prof | MPTP inh | others
OCC1CN1C1CCCCC1 (stereo not given) | x | x | x | x | -1
CC1CCC/C=C/C2CC(O)CC2C(O)/C=C/C(=O)O1 (stereo not given) | 110* | -1 | 40 | 0 | -1 | Hep lipid conf=114*;AML12 cytotox=17*
COCCO[C@H]1CC[C@@]2(C)C(=CCC3C2CC[C@@]2(C)C3CC[C@]2(C)O)C1 (stereo not given in full) | x | x | x | x | 2
O=C(NCc1cccnc1)Nc1ccc([N+](=O)[O-])cc1 | 5 | x | 2 | x | 66* | MPTP counter=96*
c1ccc(Nc2ccc(Nc3ccccc3)cc2)cc1 | x | x | x | x | 3
CCCCn1c(O)c(/C=C/C=Nc2ccccc2)c(=O)[nH]c1=O | 21 | -3 | -3 | 0 | 1
CCC1CN2CCc3cc(OC)c(OC)cc3C2CC1CC1NCCc2c1[nH]c1ccc(O)cc21 (stereo not given) | x | x | x | x | 3
CCOC(=O)C1(c2ccccc2)CCN(CCC(=O)Nc2cccc(Br)c2)CC1 | x | x | x | x | 77* | MPTP counter=11
CCOC(=O)C1(c2ccccc2)CCN(CCC(=O)Nc2ccc(OC)cc2)CC1 | x | x | x | x | 0
COc1cc(C=C2C(=O)NC(=O)NC2=O)ccc1OS(=O)(=O)c1ccccc1[N+](=O)[O-] | 2 | x | 2 | x | 0
CN1/C(=C\C=C\C2=[N+](C)c3ccc4ccccc4c3C2(C)C)C(C)(C)c2ccccc21 | x | 98* | x | 1 | x | Lmaj promast 1uM=101*
CC(C)N1C(=O)CC2(CC[N+](C)(CCOC(=O)C(O)(c3ccccc3)c3ccccc3)CC2)C1=O (stereo not given) | 3 | 93* | -13 | 0 | 1 | Lmaj promast 1uM=-3
COC(=O)C1CN(C#N)N(c2ccc(Cl)cc2)C12c1ccccc1-c1ccccc12 (stereo not given) | 131* | 100* | 43 | 0 | -2 | Lmaj promast 1uM=101*;Hep lipid conf=u;AML12 cytotox=36*
CC(C)(C)c1ccc(C(=O)C2CCCN(C3CCC3)C2)cc1 (stereo not given) | 20 | 93* | 28 | 1 | -4 | Lmaj promast 1uM=80*
COc1ccc(C(=O)NC(=S)N2C[C@H]3C[C@H](C2)c2cccc(=O)n2C3)cc1 | x | x | -8 | x | -1
CN1CCCN(C(=O)COc2ccccc2Br)CC1 | -46 | x | 12 | x | 2
COc1ccc(CCNCc2ccccc2)cc1 | 0 | x | 34 | x | 0
CN(C)c1ccc(/C=C/C=C2/C(=O)NC(=O)N(c3ccccc3)C2=O)cc1 | -9 | 96* | -6 | -1 | 51* | MPTP counter=-28
N#CC(C#N)=C(C#N)c1ccc(Nc2ccccc2)cc1 | -12 | x | -24 | x | 118* | MPTP counter=61*
O=c1[nH]c2ccccc2n1C1CCN(CCCC(c2ccc(F)cc2)c2ccc(F)cc2)CC1 | x | 83* | 43 | 2 | 88* | Lmaj promast 1uM=9;MPTP counter=-8
O=C(CN1CCOCC1)Nc1ccc(Br)cc1C(=O)c1ccccc1 | -1 | 3 | 6 | -1 | 0
